Values after ≈ are worked out from the molar mass of the structure shown. Active and inactive are the calls of the source. No cut-off for these calls is given here.
What was measured:
Candida albicans [1] = test: Antimicrobial activity against Candida albicans ATCC 10231 measured after 18 hrs using solid lipid nanoparticle formulation by broth microdilution method; assay type: functional; settings: ATCC 10231, 18 h
Procedure, shortened: (§1)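 Broth microdilution in 96-well plates. Compound stock 10 mg/ml in DMSO, two-fold serial dilutions from final 1024 to 0.5 µg/ml in water plus double-strength nutrient broth. Inoculum from direct colony suspension in saline adjusted to 0.5 McFarland, final 5 × 10⁵ CFU per well, used within 15 min. Positive and negative control rows.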

[2] = Dissolution of the compound in phosphate buffer at pH 6.8 measured over 12 hrs using solid lipid nanoparticle formulation by dialysis bag diffusion method; assay type: physicochemical; settings: artificial membrane, pH 6.8, 12 h
Procedure, shortened: (§2)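 SLNs made by hot emulsification-ultrasonication with Compritol as lipid and 3% Pluronic F68 aqueous phase. Homogenized at 10,000 rpm and 75 °C for 15 min, then probe-sonicated 10 min.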

Acinetobacter baumannii [3] = test: Antimicrobial activity against clinical isolate of Acinetobacter baumannii measured after 18 hrs by broth microdilution method; assay type: functional; procedure, shortened: as §1
Pseudomonas aeruginosa [4] = test: Antimicrobial activity against Pseudomonas aeruginosa ATCC 27853 measured after 18 hrs using solid lipid nanoparticle formulation by broth microdilution method; assay type: functional; settings: ATCC 27853, 18 h; procedure, shortened: as §1
[5] = Permeability of the compound in simulated dialysis membrane at pH 6.8 measured within 6 hrs using solid lipid nanoparticle formulation by Franz diffusion cell-based spectrophotometric method; assay type: ADME, cell membranes; settings: artificial membrane, pH 6.8, 6 h; procedure, shortened: as §2
[6] = Permeability of the compound in simulated dialysis membrane at pH 6.8 measured within 6 hrs by Franz diffusion cell-based spectrophotometric method; assay type: ADME, cell membranes; settings: artificial membrane, pH 6.8, 6 h
Procedure, shortened: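 Franz cell with dialysis membrane. 1 ml of SLN formula or compound suspension in the donor chamber; receptor holds phosphate buffer pH 6.8 at 37 °C, magnetically stirred. Receptor sampled with replacement over 6 h; concentration by UV absorbance against a calibration curve.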

Candida albicans [7] = test: Antimicrobial activity against Candida albicans ATCC 10231 measured after 18 hrs by broth microdilution method; assay type: functional; settings: ATCC 10231, 18 h; procedure, shortened: as §1
Escherichia coli [8] = test: Antimicrobial activity against Escherichia coli ATCC 25922 measured after 18 hrs using solid lipid nanoparticle formulation by broth microdilution method; assay type: functional; settings: ATCC 25922, 18 h; procedure, shortened: as §1
Klebsiella pneumoniae [9] = test: Antimicrobial activity against Klebsiella pneumoniae ATCC 700603 measured after 18 hrs by broth microdilution method; assay type: functional; settings: Klebsiella pneumoniae, 700603, 18 h; procedure, shortened: as §1
Staphylococcus aureus [10] = test: Antimicrobial activity against Staphylococcus aureus ATCC 29213 measured after 18 hrs using solid lipid nanoparticle formulation by broth microdilution method; assay type: functional; settings: ATCC 29213, 18 h; procedure, shortened: as §1
Proteus mirabilis [11] = test: Antimicrobial activity against Proteus mirabilis ATCC 14153 measured after 18 hrs using solid lipid nanoparticle formulation by broth microdilution method; assay type: functional; settings: ATCC 14153, 18 h; procedure, shortened: as §1
Staphylococcus aureus [12] = test: Antimicrobial activity against Staphylococcus aureus ATCC 29213 assessed as diameter of inhibition zone at 380 ug by Kirby-Bauer disk diffusion test; assay type: functional; settings: for zone of inhibition at 380 µg/disc: read-out: DIZ
Procedure, shortened: (§3)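 Modified Kirby-Bauer disc diffusion on Muller-Hinton agar. Inhibition-zone diameter, disc diameter included, measured with a ruler from under the plate and recorded in mm.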

Candida albicans [13] = test: Antimicrobial activity against Candida albicans ATCC 10231 at 380 ug by Kirby-Bauer disk diffusion test; assay type: functional, organism-based; procedure, shortened: as §3
Acinetobacter baumannii [14] = test: Antimicrobial activity against clinical isolate of Acinetobacter baumannii measured after 18 hrs using solid lipid nanoparticle formulation by broth microdilution method; assay type: functional; procedure, shortened: as §1
Klebsiella pneumoniae [15] = test: Antimicrobial activity against Klebsiella pneumoniae ATCC 700603 measured after 18 hrs using solid lipid nanoparticle formulation by broth microdilution method; assay type: functional; settings: Klebsiella pneumoniae, 700603, 18 h; procedure, shortened: as §1
Escherichia coli [16] = test: Antimicrobial activity against Escherichia coli ATCC 25922 measured after 18 hrs by broth microdilution method; assay type: functional; settings: ATCC 25922, 18 h; procedure, shortened: as §1
[17] = Dissolution of the compound in phosphate buffer at pH 6.8 measured within 2 hrs by dialysis bag diffusion method; assay type: physicochemical; settings: artificial membrane, pH 6.8, 2 h
Procedure, shortened: (§4)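 Formula or compound suspension (3 ml) in 12 kDa MWCO dialysis bags, in 500 ml enzyme-free phosphate buffer pH 6.8, 37 °C, 50 rpm. 5 ml samples taken with replacement over 12 h. Cumulative % release determined by UV absorbance against a calibration curve.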

Proteus mirabilis [18] = test: Antimicrobial activity against Proteus mirabilis ATCC 14153 measured after 18 hrs by broth microdilution method; assay type: functional; settings: ATCC 14153, 18 h; procedure, shortened: as §1
Pseudomonas aeruginosa [19] = test: Antimicrobial activity against Pseudomonas aeruginosa ATCC 27853 measured after 18 hrs by broth microdilution method; assay type: functional; settings: ATCC 27853, 18 h; procedure, shortened: as §1
Staphylococcus aureus [20] = test: Antimicrobial activity against Staphylococcus aureus ATCC 29213 measured after 18 hrs by broth microdilution method; assay type: functional; settings: ATCC 29213, 18 h; procedure, shortened: as §1
Escherichia coli [21] = test: Antimicrobial activity against Escherichia coli ATCC 25922 assessed as diameter of inhibition zone at 380 ug by Kirby-Bauer disk diffusion test; assay type: functional; settings: read-out: DIZ; procedure, shortened: as §3
Klebsiella pneumoniae [22] = test: Antimicrobial activity against Klebsiella pneumoniae ATCC 700603 assessed as diameter of inhibition zone at 380 ug by Kirby-Bauer disk diffusion test; assay type: functional; settings: read-out: DIZ; procedure, shortened: as §3
Proteus mirabilis [23] = test: Antimicrobial activity against Proteus mirabilis ATCC 14153 assessed as diameter of inhibition zone at 380 ug by Kirby-Bauer disk diffusion test; assay type: functional; settings: read-out: DIZ; procedure, shortened: as §3
Acinetobacter baumannii [24] = test: Antimicrobial activity against clinical isolate of Acinetobacter baumannii assessed as diameter of inhibition zone at 380 ug by Kirby-Bauer disk diffusion test; assay type: functional; settings: read-out: DIZ; procedure, shortened: as §3
Pseudomonas aeruginosa [25] = test: Antimicrobial activity against Pseudomonas aeruginosa ATCC 27853 assessed as diameter of inhibition zone at 380 ug by Kirby-Bauer disk diffusion test; assay type: functional; settings: read-out: DIZ; procedure, shortened: as §3
[26] = Dissolution of the compound in phosphate buffer at pH 6.8 measured after 2 hrs by dialysis bag diffusion method; assay type: physicochemical; settings: artificial membrane, pH 6.8, 2 h; procedure, shortened: as §4

SMILES	MIC (Candida albicans [1]) [µg/mL]	Activity [2] [%]	MIC (Acinetobacter baumannii [3]) [µg/mL]	MIC (Pseudomonas aeruginosa [4]) [µg/mL]	permeability [5] [%]	permeability [6] [%]	MIC (Candida albicans [7]) [µg/mL]	MIC (Escherichia coli [8]) [µg/mL]	MIC (Klebsiella pneumoniae [9]) [µg/mL]	MIC (Staphylococcus aureus [10]) [µg/mL]	MIC (Proteus mirabilis [11]) [µg/mL]	growth inhibition (GI) (Staphylococcus aureus [12])	Activity (Candida albicans [13])	MIC (Acinetobacter baumannii [14]) [µg/mL]	MIC (Klebsiella pneumoniae [15]) [µg/mL]	MIC (Escherichia coli [16]) [µg/mL]	Activity [17] [%]	MIC (Proteus mirabilis [18]) [µg/mL]	MIC (Pseudomonas aeruginosa [19]) [µg/mL]	MIC (Staphylococcus aureus [20]) [µg/mL]	other results
COCc1ccc([C@@H]2[C@@H](O)[C@H](O)[C@@H](C)N2C)cc1	> 1020	92.1	> 1020	> 1020	100	62.7	> 1020	8 (≈ 31.8 µM)	256 (≈ 1020 µM)	2 (≈ 7.96 µM)	8 (≈ 31.8 µM)	Active	inactive	> 1020	512 (≈ 2040 µM)	8 (≈ 31.8 µM)	91.8	16 (≈ 63.7 µM)	> 1020	2 (≈ 7.96 µM)	–
COc1ccc([C@@H]2[C@@H](O)[C@H](O)[C@@H](C)N2C)cc1OC	> 1020	93.2	> 1020	> 1020	100	67.2	> 1020	256 (≈ 958 µM)	> 1020	32 (≈ 120 µM)	> 1020	Active	inactive	> 1020	> 1020	64 (≈ 239 µM)	87.8	> 1020	> 1020	32 (≈ 120 µM)	–
COc1ccc([C@@H]2[C@@H](O)[C@H](O)[C@@H](C)N2C)c(F)c1	> 1020	90.2	512 (≈ 2010 µM)	> 1020	100	59.1	> 1020	16 (≈ 62.7 µM)	> 1020	≤ 0.5	> 1020	–	inactive	512 (≈ 2010 µM)	1020 (≈ 4010 µM)	4 (≈ 15.7 µM)	96.7	> 1020	> 1020	≤ 0.5	zone of inhibition at 380 µg/disc (Staphylococcus aureus [12]): 30 mm
C[C@@H]1[C@@H](O)[C@H](O)[C@@H](c2ccccc2)N1C	> 1020	91.2	128 (≈ 618 µM)	512 (≈ 2470 µM)	100	49.8	> 1020	16 (≈ 77.2 µM)	1020 (≈ 4940 µM)	1020 (≈ 4940 µM)	2 (≈ 9.65 µM)	–	inactive	16 (≈ 77.2 µM)	> 1020	16 (≈ 77.2 µM)	100	4 (≈ 19.3 µM)	1020 (≈ 4940 µM)	1020 (≈ 4940 µM)	zone of inhibition at 380 µg/disc (Escherichia coli [21]): 40 mm; zone of inhibition at 380 µg/disc (Klebsiella pneumoniae [22]): 22 mm; zone of inhibition at 380 µg/disc (Proteus mirabilis [23]): 34 mm; zone of inhibition at 380 µg/disc (Acinetobacter baumannii [24]): 32 mm; zone of inhibition at 380 µg/disc (Pseudomonas aeruginosa [25]): 18 mm
Cc1ccc([C@@H]2[C@@H](O)[C@H](O)[C@@H](C)N2C)cc1	> 1020	90.1	256 (≈ 1160 µM)	1020 (≈ 4630 µM)	100	56.3	> 1020	512 (≈ 2310 µM)	1020 (≈ 4630 µM)	1020 (≈ 4630 µM)	512 (≈ 2310 µM)	–	inactive	64 (≈ 289 µM)	512 (≈ 2310 µM)	128 (≈ 578 µM)	100	1020 (≈ 4630 µM)	1020 (≈ 4630 µM)	> 1020	–
COc1cc([C@@H]2[C@@H](O)[C@H](O)[C@@H](C)N2C)c(F)c(C)c1OC	> 1020	92.2	512 (≈ 1710 µM)	> 1020	100	72.9	> 1020	16 (≈ 53.5 µM)	512 (≈ 1710 µM)	4 (≈ 13.4 µM)	128 (≈ 428 µM)	Active	inactive	256 (≈ 855 µM)	> 1020	64 (≈ 214 µM)	–	1020 (≈ 3420 µM)	1020 (≈ 3420 µM)	4 (≈ 13.4 µM)	Activity [26]: 78.2%
COc1ccc([C@@H]2[C@@H](O)[C@H](O)[C@@H](C)N2C)cc1	> 1020	93.3	> 1020	> 1020	100	60.7	> 1020	64 (≈ 270 µM)	> 1020	≤ 0.5	64 (≈ 270 µM)	–	inactive	256 (≈ 1080 µM)	1020 (≈ 4320 µM)	128 (≈ 539 µM)	95.2	128 (≈ 539 µM)	1020 (≈ 4320 µM)	≤ 0.5	zone of inhibition at 380 µg/disc (Staphylococcus aureus [12]): 32 mm

From ChEMBL document CHEMBL4480414, “Design and total synthesis of (-)-codonopsinine, (-)-codonopsine and codonopsinine analogues by O-(2-oxopyrrolidin-5-yl)trichloroacetimidate as amidoalkylating agent with improved antimicrobial activity via solid lipid nanoparticle formulations” (Bioorg Med Chem, 2019)
